# Shown are actives, neighbours in structure and some others; about 4.1% of the full set was active somewhere.
# MEKK2 mut-MEK5: signal of MEK5 binding to mutant human MEKK2 PB1 domain | percent response, % at 10 µM | bead flow cytometry, Alexa488-MEK5 binding to MEKK2 mutant | 290,000 compounds, 0.35% hits; in the data active = percent response above about 24%, passing the limit was not always enough
# DNA FID counter: counter-screen for HCV NS3 helicase inhibitors: DNA intercalator displacement; DNA fluorescent intercalator displacement, fluorescence; inhibition, % at 7.9 µM; 290,000 compounds, 0.17% hits; in the data active = inhibition above about 37%;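 note: 0% = vehicle and 100% = reference compound; higher means more ethidium bromide displaced from hairpin DNA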
# NS3 helicase inh: inhibitors of Hepatitis C virus NS3 helicase. NS3 helicase DNA unwinding, Cy5 molecular beacon fluorescence. AID 1800. inhibition, % at 10.9 µM. 290,000 compounds, 0.56% hits;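 active = inhibition above the mean of all tested compounds plus 3 SD, set per campaign, cut at about 35% in these data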;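 note: 0% = DMSO wells and 100% = thioflavine S control wells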
#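 test system = hepatitis C virus NS3 helicase domain fragment enzyme | reagent = annealed dual-labelled DNA beacon duplex, ATP-started | times = 1 h at 25 °C | detection = Cy5 fluorescence, 0 and 60 min reads | read-out basis = percent inhibition from t60/t0 fluorescence ratio | control set = DMSO and thioflavine S | replication = one well per compound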
# MEKK2wt PB1 HTS: raises or lowers MEK5 binding to wildtype human MEKK2 PB1 domain; bead flow cytometry, Alexa488-MEK5 binding to MEKK2 WT; actives lie on both sides; binding response (% of control), % at 10 µM; 290,000 compounds, 1.1% hits; in the data active = binding response below about 67% or above about 130%
# MEKK3 PB1 HTS: MEKK3-MEK5 PB1 interaction, increase or decrease; bead-based flow cytometry, Alexa488-MEK5 binding to MEKK3; actives lie on both sides; 0 = blocked by unlabeled MEK5, 100 = vehicle; Q99759; AID 1529; 290,000 compounds, 1.4% hits; binding response (% of control), % at 10 µM;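 active = binding response more than 3 SD above or below the average of its plate-row segment, actives on both sides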;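 note: Alexa488 bead fluorescence after subtracting the streptavidin-only scavenger bead signal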
# Target sequence (Q99759 whole entry, looked up): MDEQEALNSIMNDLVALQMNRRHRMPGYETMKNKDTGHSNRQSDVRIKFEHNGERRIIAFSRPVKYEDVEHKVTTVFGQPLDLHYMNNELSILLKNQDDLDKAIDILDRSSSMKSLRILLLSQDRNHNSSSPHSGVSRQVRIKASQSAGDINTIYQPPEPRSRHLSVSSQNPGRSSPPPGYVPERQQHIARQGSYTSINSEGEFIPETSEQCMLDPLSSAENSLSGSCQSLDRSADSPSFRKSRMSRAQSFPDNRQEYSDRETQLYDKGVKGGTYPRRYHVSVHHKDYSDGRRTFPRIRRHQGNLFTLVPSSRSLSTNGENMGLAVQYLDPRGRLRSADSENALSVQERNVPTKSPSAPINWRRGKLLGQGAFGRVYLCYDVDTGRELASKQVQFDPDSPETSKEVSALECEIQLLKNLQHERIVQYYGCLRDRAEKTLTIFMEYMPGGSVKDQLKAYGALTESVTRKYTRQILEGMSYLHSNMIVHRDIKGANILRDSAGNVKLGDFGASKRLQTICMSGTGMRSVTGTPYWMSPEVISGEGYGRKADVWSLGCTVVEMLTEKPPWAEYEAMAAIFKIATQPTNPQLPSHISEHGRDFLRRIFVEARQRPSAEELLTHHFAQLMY
# T cruzi repl: T. cruzi replication inhibition; inhibition, % (no concentration beside the values); AID 1885; 300,000 compounds, 1.4% hits; T. cruzi beta-gal in NIH3T3, luminescence, 90 h;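 active = mean inhibition across valid replicates above about 55%, limit read from the data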;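 note: signal also drops with host cell toxicity which is not excluded here; 0% = plate median of DMSO wells and 100% = zero luminescence signal; higher percent means less beta-gal luminescence so fewer parasites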
#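 System: mouse NIH/3T3 fibroblasts infected with β-gal-expressing T. cruzi Tulahuen C4 / Input: NIH/3T3 cells, 5,000 per well / Buffer or medium: Low-serum DMEM with 2% FBS / Probe or stimulus: 5000 reporter trypomastigotes per well / Schedule: ≥90 h infection period, 3 h prior cell attachment / Measured by: GalScreen luminescence, 60 min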
# Numbers without * were called inactive; . = no result shown.
SMILES,MEKK2 mut-MEK5,DNA FID counter,NS3 helicase inh,MEKK2wt PB1 HTS,MEKK3 PB1 HTS,T cruzi repl
COc1cc2c(cc1NC(=O)Nc1ccc(F)cc1)oc1ccccc12,2.0,2.8,2.5,115.0,107.0,60.0*
CC(C)CC(=O)NC(c1cccs1)c1ccc2cccnc2c1O (configuration not stated),0.0,-28.8,0.8,108.0,118.0,60.2*
COc1cccc(CN2CCN(Cc3nc(C(C)C)cs3)CC2CCO)c1 (configuration not stated),-10.0,-3.1,-0.7,90.0,99.0,35.8
Cc1cc(/C=C2/C(=N)N3C(=NC2=O)SN=C3S(C)(=O)=O)c(C)n1-c1ccc(F)cc1,-2.0,-24.4,28.5,102.0,103.0,3.0
CCOC(=O)c1c(NC(=O)C2CCCN(S(=O)(=O)c3ccccc3)C2)sc2c1CCCC2 (configuration not stated),-2.0,-4.9,-4.7,95.0,101.0,32.6
Cn1c(=O)c2ncn(CC(=O)N/N=C/C=C/c3ccccc3)c2n(C)c1=O,-9.0,-23.0,12.4,91.0,107.0,-4.4
CC1CCN(Cc2c(C(=O)N/N=C/c3cc(Br)ccc3O)nnn2-c2nonc2N)CC1,-4.0,-14.2,-10.0,97.0,99.0,59.2*
CN(CCO)C(=O)c1c(NC(=O)c2ccccc2)sc2c1CCCC2,0.0,-4.0,4.6,101.0,105.0,15.3
COc1cc(O)c(CCO)c2c1C(=O)C[C@@H](C)O2,-16.0,-4.8,-9.4,-9.0*,87.0,-5.0
CC(C)(C)OC(=O)N1CCC[C@H]1C(=O)NCc1ccc(Cl)cc1Cl,2.0,-13.7,2.6,103.0,104.0,-1.5
CN1CCN(CCOc2ccc(Cl)c(Cl)c2)CC1,0.0,12.4,2.3,104.0,102.0,55.8*
O=C(NC(c1ccccc1)c1cc(Cl)c2cccnc2c1O)c1cccnc1 (configuration not stated),0.0,-3.6,-9.7,102.0,111.0,58.1*
COc1cc(S(=O)(=O)NC2CCSc3ccccc32)ccc1NC(C)=O (configuration not stated),-7.0,-23.4,-4.6,90.0,95.0,5.7
CCOc1ccc2nc(NC(=O)CSc3nnnn3C3CCCCC3)sc2c1,7.0,-6.4,-21.0,106.0,112.0,56.0*
O=C(NC1CCCC1)C(c1ccccc1)N(C(=O)c1csnn1)c1ccccc1F (configuration not stated),-2.0,-26.4,0.5,101.0,102.0,-16.4
COc1ccc(-c2c(C(F)(F)F)nn(C)c2NC(C)=O)cc1,0.0,-3.9,-21.5,104.0,102.0,-10.6
CC(Sc1nc(-c2ccccc2)cc(C(F)(F)F)n1)C(=O)Nc1sc2c(c1C#N)CCC2 (configuration not stated),-5.0,-1.5,4.2,94.0,99.0,55.6*
CN1CCC(OC(=O)c2ccco2)CC1,1.0,8.0,1.4,101.0,108.0,21.7
CC1CCC(NC(=O)CN2C(=O)NC(C)(C)C2=O)CC1 (configuration not stated),.,.,.,.,.,-24.8
Cn1cc(Br)c(NC(=O)/C=C/C(=O)O)n1,-1.0,-7.1,4.2,100.0,103.0,-0.1
O=[N+]([O-])c1ccc(S(=O)(=O)NCC(c2ccco2)N2CCc3ccccc3C2)cc1 (configuration not stated),.,.,.,.,.,61.0*
Cc1nc2ccc([N+](=O)[O-])cc2c(=O)n1Cc1ccc([N+](=O)[O-])cc1,2.0,8.8,3.9,99.0,102.0,34.5
CN1CCN(C(=S)c2cn(CCOc3ccccc3F)c3ccccc23)CC1,4.0,18.6,-48.6,-9.0*,102.0,18.5
Cc1conc1NC(c1cccs1)c1ccc2cccnc2c1O (configuration not stated),-3.0,-2.8,12.3,98.0,100.0,29.1
CCOC(=O)c1nc(Nc2cc(C)cc(C)c2)c2ccccc2n1,-1.0,-17.5,2.4,103.0,101.0,56.1*
SMILES,MEKK2 mut-MEK5,DNA FID counter,NS3 helicase inh,MEKK2wt PB1 HTS,MEKK3 PB1 HTS,T cruzi repl
CCC(C)NCCOCCOc1ccc(Cl)c2ccccc12 (configuration not stated),10.0,50.9*,-44.1,145.0,62.0,54.6*
C/C(=N/Nc1ccnc2cc(Cl)ccc12)c1ccc(O)cc1,.,.,.,.,.,32.2
COC(=O)N/N=C/c1cc(N=Nc2ccccc2Cl)ccc1O,-4.0,2.3,6.6,96.0,96.0,4.2
CN(C)c1cc(NC(=O)CN2CCCC2)c2ccccc2n1,2.0,54.5*,10.6,102.0,101.0,12.2
CN(CC(=O)Nc1cccc2c1CCCC2)S(=O)(=O)c1ccc(Br)cc1,-3.0,-1.7,-4.3,94.0,94.0,-11.3
COc1ccc(NC(=O)CN2C(=O)/C(=C3\SC(=S)N(CCC(=O)O)C3=O)c3ccccc32)cc1,-3.0,-21.3,27.9,90.0,97.0,0.7
O=C(CCCCCNC(=O)c1ccccc1)C[N+](=O)[O-],-2.0,-6.1,-6.1,107.0,118.0,-0.5
COc1ccccc1/C=C/CN1CCCC(CO)(Cc2cccc(Cl)c2)C1 (configuration not stated),60.0*,23.3,-66.5,190.0*,111.0,31.8
Cc1ccc2[nH]c(C)c(/C=C/c3cc[n+](C)cc3)c2c1,-17.0,5.3,-22.8,118.0,97.0,56.9*
CNCCOc1ccccc1OC(C)C,1.0,-0.4,10.6,97.0,101.0,4.9
COc1cccc(CC2(CO)CCCN(C/C=C/c3ccccc3OC)C2)c1 (configuration not stated),3.0,18.0,-26.9,115.0,103.0,62.5*
COc1ccc2[nH]c(C)c(C(=O)CN3CCN(C/C=C/c4ccccc4)CC3)c2c1,4.0,38.5*,-79.0,106.0,111.0,31.9
O=[N+]([O-])c1ccc(C2CCCC/C2=N\OCc2cccc(F)c2)c([N+](=O)[O-])c1 (configuration not stated),.,-1.0,-1.8,.,.,61.6*
COC(=O)c1ccc(/C=N/n2c(C)nc3ccccc3c2=O)cc1,3.0,-21.5,-5.7,109.0,99.0,-11.8
CCC(C)Sc1ccc(-c2nc3ccc(C)cn3c2NC2CCCCC2)cc1 (configuration not stated),.,.,.,.,.,71.9*
CCN(CC)CCN(C)C(=O)CCc1nnc(-c2ccc(C)s2)o1,-2.0,-1.3,-1.1,98.0,105.0,57.4*
COc1ccc(NC(=O)c2cccn(CC=C(C)C)c2=O)cc1,-1.0,-21.7,0.9,95.0,93.0,1.1
COc1ccccc1NC(=S)N(Cc1cccnc1)Cc1ccccc1Cl,0.0,-17.2,-13.9,102.0,103.0,-3.7

# Assay outcomes: PubChem, several laboratories
